# Laboratory results taken from ChEMBL document CHEMBL1133534, “1,3-Diaryl-4,5,6,7-tetrahydro-2H-isoindole derivatives: a new series of potent and selective COX-2 inhibitors in which a sulfonyl group is not a structural requisite” (J Med Chem, 2000).
# pIC50: −log10 of the molar value.
# System: not listed separately
# Experiment: Gastric toxicity of the compound.
# Details: not given
# In short: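 Male Swiss mice, fasted overnight with water, were dosed orally at 400 mg/kg or given vehicle, and killed by cervical dislocation 5 h later. The stomach was opened and mucosal damage scored blind from 0 (normal) to 5 (perforation). Mean ± SEM, 8 animals/group.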
row,Compound,Gastric score
1,c1ccc(-c2[nH]c(-c3ccccc3)c3c2C2CCC3C2)cc1,0.3
2,COc1ccc2c(c1)c(CC(=O)O)c(C)n2C(=O)c1ccc(Cl)cc1 [INDOMETHACIN],2.4
3,Cc1ccc(-c2cc(C(F)(F)F)nn2-c2ccc(S(N)(=O)=O)cc2)cc1 [CELECOXIB],0.7
4,Fc1ccc(-c2[nH]c(-c3ccc(F)cc3)c3c2C2CCC3C2)cc1,0.3
5,Fc1ccc(-c2[nH]c(-c3ccc(F)cc3)c3c2C2CCC3CC2)cc1,0.3
6,Fc1ccc(-c2[nH]c(-c3ccc(F)cc3)c3c2CCC3)cc1,0.7

# Species on record: Mus musculus
# Experiment: (§1) Compound was evaluated for its effective dose to inhibit exudate PGE-2
# Details: not given
# In short: (§2)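 Mice given compound or vehicle orally 18 h after air-pouch induction; 1 h later 500 µL sterile 1% carrageenan injected into pouch; sacrifice 5 h after carrageenan. Pouch lavaged with 2 mL heparinized HBSS, kept on ice, PGE2 measured by EIA after solid-phase extraction. ED50 from 3 or 4 dose points, at least 8 mice/group.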
row,Compound,ED50
1,Clc1ccc(-c2[nH]c(-c3ccc(Cl)cc3)c3c2CCCC3)cc1,20 mg/kg
2,c1ccc(-c2[nH]c(-c3ccccc3)c3c2CCCC3)cc1,20 mg/kg
3,c1ccc(-c2[nH]c(-c3ccccc3)c3c2C2CCC3C2)cc1,20 mg/kg
4,c1ccc(-c2[nH]c(-c3ccccc3)c3c2C2CCC3CC2)cc1,> 40 mg/kg
5,Fc1ccc(-c2[nH]c(-c3ccc(F)cc3)c3c2CCCC3)cc1,20 mg/kg
6,Fc1ccc(-c2[nH]c(-c3ccc(F)cc3)c3c2C2CCC3C2)cc1,6.8 mg/kg
7,Fc1ccc(-c2[nH]c(-c3ccc(F)cc3)c3c2C2CCC3CC2)cc1,3.5 mg/kg
8,Fc1ccc(-c2[nH]c(-c3ccc(F)cc3)c3c2CCC3)cc1,20 mg/kg

# System: not listed separately
# Experiment: as §1
# Format: functional
# Details: Mus musculus
# In short: as §2
row,Compound,ED50
1,Cc1ccc(-c2cc(C(F)(F)F)nn2-c2ccc(S(N)(=O)=O)cc2)cc1 [CELECOXIB],10 mg/kg

# Species on record: Mus musculus
# Experiment: (§3) Compound was evaluated for its effective dose to inhibit gastric PGE-2
# Format: tissue-based
# Details: Stomach
# In short: (§4)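 Mice with air pouches (18 h old) were dosed orally with compound or vehicle. After 1 h, 500 µL sterile 1% carrageenan was injected into the pouch, and mice were killed 5 h later. Pouch lavage (heparinized HBSS) was cooled on ice, and PGE2 was measured by EIA after solid-phase extraction. Excised stomachs were rinsed and incubated 15 min in PBS, and supernatant PGE2 was measured by EIA. ED50 from 3 or 4 doses, at least 8 mice/group.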
row,Compound,ED50
1,Clc1ccc(-c2[nH]c(-c3ccc(Cl)cc3)c3c2CCCC3)cc1,> 80 mg/kg
2,c1ccc(-c2[nH]c(-c3ccccc3)c3c2CCCC3)cc1,50 mg/kg
3,c1ccc(-c2[nH]c(-c3ccccc3)c3c2C2CCC3C2)cc1,80 mg/kg
4,c1ccc(-c2[nH]c(-c3ccccc3)c3c2C2CCC3CC2)cc1,> 40 mg/kg
5,Fc1ccc(-c2[nH]c(-c3ccc(F)cc3)c3c2CCCC3)cc1,50 mg/kg
6,Fc1ccc(-c2[nH]c(-c3ccc(F)cc3)c3c2C2CCC3C2)cc1,> 40 mg/kg
7,Fc1ccc(-c2[nH]c(-c3ccc(F)cc3)c3c2C2CCC3CC2)cc1,> 20 mg/kg
8,Fc1ccc(-c2[nH]c(-c3ccc(F)cc3)c3c2CCC3)cc1,> 80 mg/kg

# Target: T1, Prostaglandin G/H synthase 1 (Mus musculus, UniProt P22437)
# T1 sequence (P22437 whole entry): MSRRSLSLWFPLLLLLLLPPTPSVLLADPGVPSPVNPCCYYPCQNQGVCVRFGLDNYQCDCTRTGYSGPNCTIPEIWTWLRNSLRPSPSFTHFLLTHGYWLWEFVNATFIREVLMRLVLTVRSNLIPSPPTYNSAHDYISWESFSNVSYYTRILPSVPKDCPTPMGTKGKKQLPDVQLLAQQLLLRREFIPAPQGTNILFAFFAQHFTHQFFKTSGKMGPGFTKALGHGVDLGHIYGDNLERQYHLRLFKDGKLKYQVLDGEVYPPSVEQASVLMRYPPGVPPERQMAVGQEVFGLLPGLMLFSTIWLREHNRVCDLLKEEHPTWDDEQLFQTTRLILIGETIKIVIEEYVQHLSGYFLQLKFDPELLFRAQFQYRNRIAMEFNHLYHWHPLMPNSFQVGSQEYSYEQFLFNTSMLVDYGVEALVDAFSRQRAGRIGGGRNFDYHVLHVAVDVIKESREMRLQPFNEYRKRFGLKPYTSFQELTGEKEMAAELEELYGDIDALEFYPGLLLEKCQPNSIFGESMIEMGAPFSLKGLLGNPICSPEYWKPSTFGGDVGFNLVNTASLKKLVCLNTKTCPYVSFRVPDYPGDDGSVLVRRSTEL
# Experiment: Inhibition against prostaglandin G/H synthase 1 from mouse resident macrophages
# Details: not given
row,Compound,pIC50
1,Clc1ccc(-c2[nH]c(-c3ccc(Cl)cc3)c3c2CCCC3)cc1,< 5.30
2,c1ccc(-c2[nH]c(-c3ccccc3)c3c2CCCC3)cc1,7.00
3,c1ccc(-c2[nH]c(-c3ccccc3)c3c2C2CCC3C2)cc1,7.00
4,c1ccc(-c2[nH]c(-c3ccccc3)c3c2C2CCC3CC2)cc1,6.60
5,Fc1ccc(-c2[nH]c(-c3ccc(F)cc3)c3c2CCCC3)cc1,7.00
6,Fc1ccc(-c2[nH]c(-c3ccc(F)cc3)c3c2C2CCC3CC2)cc1,6.64
7,Fc1ccc(-c2[nH]c(-c3ccc(F)cc3)c3c2CCC3)cc1,7.00

# Target: Prostaglandin G/H synthase 1 (Homo sapiens, UniProt P23219)
# Sequence (P23219 whole entry): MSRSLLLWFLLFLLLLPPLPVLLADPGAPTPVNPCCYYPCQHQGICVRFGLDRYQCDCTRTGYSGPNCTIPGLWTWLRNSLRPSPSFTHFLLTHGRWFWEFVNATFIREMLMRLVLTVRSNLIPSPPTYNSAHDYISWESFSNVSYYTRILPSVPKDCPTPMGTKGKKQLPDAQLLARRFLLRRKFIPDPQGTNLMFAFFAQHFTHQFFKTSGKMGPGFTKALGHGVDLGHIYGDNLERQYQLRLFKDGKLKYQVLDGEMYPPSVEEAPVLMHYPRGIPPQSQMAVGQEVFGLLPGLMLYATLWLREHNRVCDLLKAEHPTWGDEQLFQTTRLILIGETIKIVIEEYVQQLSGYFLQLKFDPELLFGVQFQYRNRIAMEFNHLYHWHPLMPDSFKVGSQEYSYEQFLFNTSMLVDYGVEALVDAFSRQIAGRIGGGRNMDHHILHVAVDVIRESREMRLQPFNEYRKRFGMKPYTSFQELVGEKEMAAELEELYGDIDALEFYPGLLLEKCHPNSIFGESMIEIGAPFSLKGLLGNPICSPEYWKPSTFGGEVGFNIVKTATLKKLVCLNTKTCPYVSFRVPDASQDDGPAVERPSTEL
# Experiment: Tested in vitro for inhibition against Prostaglandin G/H synthase 1 in human blood
# Details: not given
row,Compound,pIC50
1,Fc1ccc(-c2[nH]c(-c3ccc(F)cc3)c3c2C2CCC3C2)cc1,6.00
2,Fc1ccc(-c2[nH]c(-c3ccc(F)cc3)c3c2C2CCC3CC2)cc1,4.52

# Target: T2, Prostaglandin G/H synthase 2 (Mus musculus, UniProt Q05769)
# T2 sequence (Q05769 whole entry): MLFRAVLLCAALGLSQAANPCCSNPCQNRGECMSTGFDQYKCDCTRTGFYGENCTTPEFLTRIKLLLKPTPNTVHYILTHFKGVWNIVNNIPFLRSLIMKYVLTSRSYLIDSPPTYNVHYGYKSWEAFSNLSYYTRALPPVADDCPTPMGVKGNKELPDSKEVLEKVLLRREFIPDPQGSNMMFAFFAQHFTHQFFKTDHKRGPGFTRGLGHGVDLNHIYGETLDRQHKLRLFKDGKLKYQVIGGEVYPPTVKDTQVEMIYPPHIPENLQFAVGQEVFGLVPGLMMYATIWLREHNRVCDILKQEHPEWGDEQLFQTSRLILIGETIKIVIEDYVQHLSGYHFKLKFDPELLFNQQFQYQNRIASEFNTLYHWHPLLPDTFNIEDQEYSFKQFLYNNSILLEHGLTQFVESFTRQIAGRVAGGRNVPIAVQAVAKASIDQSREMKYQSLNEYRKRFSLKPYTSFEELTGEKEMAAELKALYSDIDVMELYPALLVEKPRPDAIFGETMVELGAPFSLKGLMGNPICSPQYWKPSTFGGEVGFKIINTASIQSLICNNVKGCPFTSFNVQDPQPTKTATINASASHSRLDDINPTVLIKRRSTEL
# Experiment: Inhibition against prostaglandin G/H synthase 2 from mouse resident macrophages
# Details: not given
row,Compound,pIC50
1,Clc1ccc(-c2[nH]c(-c3ccc(Cl)cc3)c3c2CCCC3)cc1,8.30
2,c1ccc(-c2[nH]c(-c3ccccc3)c3c2CCCC3)cc1,8.82
3,c1ccc(-c2[nH]c(-c3ccccc3)c3c2C2CCC3C2)cc1,8.59
4,c1ccc(-c2[nH]c(-c3ccccc3)c3c2C2CCC3CC2)cc1,8.80
5,Fc1ccc(-c2[nH]c(-c3ccc(F)cc3)c3c2CCCC3)cc1,8.77
6,Fc1ccc(-c2[nH]c(-c3ccc(F)cc3)c3c2C2CCC3CC2)cc1,9.22
7,Fc1ccc(-c2[nH]c(-c3ccc(F)cc3)c3c2CCC3)cc1,8.54

# System: Rattus norvegicus
# Experiment: Inhibition of edema after oral administration at 2 mg/kg, twice daily
# Format: functional
# Details: not given
# In short: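 Adjuvant-induced arthritis in female Lewis rats. Compound was given orally at 2 mg/kg twice daily, and noninjected paw edema inhibition was read at day 21, 10 rats/group.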
row,Compound,inhibition in vivo at 2 mg/kg
1,Fc1ccc(-c2[nH]c(-c3ccc(F)cc3)c3c2CCC3)cc1,14%

# System: Rattus norvegicus
# Experiment: Inhibition of edema after oral administration at 2 mg/kg/day
# Format: functional
# Details: not given
# In short: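 Adjuvant-induced arthritis in female Lewis rats. Compound was given orally at 2 mg/kg/day, and noninjected paw edema inhibition was read at day 21, 10 rats/group.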
row,Compound,inhibition in vivo at 2 mg/kg/day
1,Fc1ccc(-c2[nH]c(-c3ccc(F)cc3)c3c2CCCC3)cc1,15%

# System: Rattus norvegicus
# Experiment: Effective dose for inhibition of edema after oral administration (95% confidence limits)
# Format: functional
# Details: not given
# In short: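 Adjuvant-induced arthritis in female Lewis rats, with oral dosing. Edema of the noninjected paw was read at day 21, 10 rats/group. ED50 was estimated by linear regression with 95% confidence limits.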
row,Compound,ED50
1,Cc1ccc(-c2cc(C(F)(F)F)nn2-c2ccc(S(N)(=O)=O)cc2)cc1 [CELECOXIB],0.32 mg/kg/day
2,Fc1ccc(-c2[nH]c(-c3ccc(F)cc3)c3c2C2CCC3C2)cc1,0.35 mg/kg/day
3,Fc1ccc(-c2[nH]c(-c3ccc(F)cc3)c3c2C2CCC3CC2)cc1,0.15 mg/kg/day

# System: Rattus norvegicus
# Experiment: Effective dose for inhibition of edema of the non injected paw in rat
# Details: not given
row,Compound,ED50
1,Cc1ccc(-c2cc(C(F)(F)F)nn2-c2ccc(S(N)(=O)=O)cc2)cc1 [CELECOXIB],0.37 mg/kg/day

# System: not listed separately
# Experiment: as §3
# Format: functional
# Details: Mus musculus, Stomach
# In short: as §4
row,Compound,ED50
1,Cc1ccc(-c2cc(C(F)(F)F)nn2-c2ccc(S(N)(=O)=O)cc2)cc1 [CELECOXIB],> 40 mg/kg

# Target: T3, Prostaglandin G/H synthase 2 (Homo sapiens, UniProt P35354)
# T3 sequence (P35354 whole entry): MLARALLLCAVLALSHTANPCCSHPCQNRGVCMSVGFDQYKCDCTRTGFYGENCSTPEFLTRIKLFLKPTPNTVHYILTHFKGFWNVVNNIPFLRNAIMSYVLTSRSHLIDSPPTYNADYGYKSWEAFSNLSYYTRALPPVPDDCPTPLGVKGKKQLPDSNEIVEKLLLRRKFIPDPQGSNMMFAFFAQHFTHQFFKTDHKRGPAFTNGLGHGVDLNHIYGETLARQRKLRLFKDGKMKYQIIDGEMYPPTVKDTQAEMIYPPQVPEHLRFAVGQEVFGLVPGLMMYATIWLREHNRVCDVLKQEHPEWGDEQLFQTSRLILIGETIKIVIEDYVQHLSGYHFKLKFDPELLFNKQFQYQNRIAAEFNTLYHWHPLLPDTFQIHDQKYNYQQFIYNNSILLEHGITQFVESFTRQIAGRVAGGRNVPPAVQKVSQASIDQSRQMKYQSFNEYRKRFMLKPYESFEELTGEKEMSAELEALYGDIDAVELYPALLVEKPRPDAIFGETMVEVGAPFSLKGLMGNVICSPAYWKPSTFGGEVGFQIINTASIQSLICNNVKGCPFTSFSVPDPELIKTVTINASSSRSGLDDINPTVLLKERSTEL
# Details: not given
row,Compound,pIC50
1,Fc1ccc(-c2[nH]c(-c3ccc(F)cc3)c3c2C2CCC3C2)cc1,10.10
2,Fc1ccc(-c2[nH]c(-c3ccc(F)cc3)c3c2C2CCC3CC2)cc1,9.92
